mABHD4 FP: inhibits mouse alpha/beta hydrolase domain 4. Q8VD66. purified mABHD4, FP-Rh probe fluorescence polarization. inhibition, % at 8.92 µM. hit rate 0.54% among 370,000. AID 720543;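 active means inhibition exceeding the mean over every tested compound plus 3 SD, cut at about 30% in these data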;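 further: 0% = plate median of compound wells and 100% = S159A mutant with DMSO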
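Doses – 8.92 µM, single dose · Material – wild-type mouse ABHD4 protein · Replication – single well per compound (singlicate) · Measure – percent inhibition of probe binding, normalized to plate controls · Schedule – 45 min compound pre-incubation plus 60 min probe step, 25 °C · Detection – fluorescence polarization with parallel and perpendicular emission, 525/598 nm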
HTRA1 inhibitor: blocks human HTRA1 serine peptidase. hit rate 0.5% among 340,000. inhibition, % at 5.96 µM. recombinant HTRA1, FP-rhodamine activity-based probe, fluorescence polarization. Q92743; in the data active means inhibition above about 36%;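 further: 0% = enzyme with DMSO and 100% = wells lacking enzyme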
TDP2 absorb: blocks human TDP2 phosphodiesterase activity | inhibition, % at 12.8 µM | recombinant TDP2, T5PNP hydrolysis, p-nitrophenol absorbance 415 nm | hit rate 0.34% among 370,000;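 active means inhibition above the mean of all tested compounds plus 3 SD, set per campaign, cut at about 25% in these data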;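 further: 0% = DMSO with enzyme and 100% = buffer with substrate but no TDP2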
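System – recombinant human TDP2 · Quantity – TDP2 enzyme at 120 nM final · Doses – single concentration, 12.8 µM nominal, with 1% DMSO · Incubation – 2 h at 37 °C · Measured by – epi absorbance of p-nitrophenol freed from T5PNP by hydrolysis · Read-out – % inhibition relative to enzyme-containing and enzyme-free wells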
LEDGF integ inh: blocks HIV-1 LEDGF/p75-dependent DNA integration | TR-FRET IN-LEDGF/p75 DNA integration, Eu/Cy5 | inhibition, % at 3.7 µM | hit rate 0.64% among 370,000 | AID 743269;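 active means inhibition above the screen-wide mean plus 3 SD, cut at about 13% in these data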;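 further: signal is the Cy5 over europium emission ratio at 671 and 618 nm; 0% = plate median of compound wells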
TCR CD3 inh: inhibitors of human TCR-CD3 interaction | inhibition, % at 9.4 µM | TAMRA-labeled TCR probe fluorescence, biochemical | hit rate 0.37% among 360,000 | AID 651800; in the data active means inhibition above about 19%;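 further: recombinant mutant TCR 2C K166C tagged with TAMRA read by polarization; 0% = receptor in buffer alone and 100% = receptor with positive control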
SIAE inh: inhibitors of human sialic acid acetylesterase SIAE. Q9HAT2. SIAE FP-Rh probe binding, fluorescence polarization. inhibition, % at 9.66 µM. hit rate 0.69% among 370,000;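 active means inhibition above a cutoff: mean of compounds within the control limits plus 3 SD of those, cut at about 17% in these data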;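 further: 0% = plate median of compound wells and 100% = probe without SIAE protein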
Target sequence (Q9HAT2 whole entry, looked up): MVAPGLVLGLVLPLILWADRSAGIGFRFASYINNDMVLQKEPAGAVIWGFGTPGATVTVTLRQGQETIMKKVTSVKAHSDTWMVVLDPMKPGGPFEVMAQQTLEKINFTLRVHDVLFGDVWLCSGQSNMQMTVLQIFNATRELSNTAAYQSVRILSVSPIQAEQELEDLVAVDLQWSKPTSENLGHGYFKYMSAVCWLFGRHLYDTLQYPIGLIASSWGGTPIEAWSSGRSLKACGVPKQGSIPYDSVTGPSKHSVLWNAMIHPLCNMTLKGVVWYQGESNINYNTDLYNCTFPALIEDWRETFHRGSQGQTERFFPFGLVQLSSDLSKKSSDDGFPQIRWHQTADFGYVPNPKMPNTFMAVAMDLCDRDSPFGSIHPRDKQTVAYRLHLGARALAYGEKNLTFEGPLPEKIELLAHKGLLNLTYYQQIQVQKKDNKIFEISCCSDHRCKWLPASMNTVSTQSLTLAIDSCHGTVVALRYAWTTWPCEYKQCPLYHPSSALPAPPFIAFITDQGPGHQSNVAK
Numbers without * were called inactive; / = no result shown; ! = not confirmed by another sample. Rows were chosen to be rich in hits. Some 2.2% of all compounds tested hit in one or more screens of this group.

SMILES	mABHD4 FP	HTRA1 inhibitor	TDP2 absorb	LEDGF integ inh	TCR CD3 inh	SIAE inh
N#Cc1c(=O)c2nc(NCc3ccccc3)ncc2n2ccccc12	8.8	2.2	10.4	43.7*	14.8	-1.6
CCN1CCC(O)(/C=C/c2ccc(C(C)C)cc2)C(C(=O)/C=C/c2ccc(C(C)C)cc2)C1 (configuration not stated)	34.0*	0.6	2.8	-2.6	-1.5	1.6
Cc1nc(N)sc1-c1csc(Nc2ccccn2)n1	20.1	24.3	4.9	2.2	-4.4	2.3
Cc1ccccc1NC(=S)N1CCCCCC1	-1.4	-4.0	12.9	2.6	2.1	-0.3
CC(C)C[C@@H]1COc2cccc(NCCO)c2S(=O)(=O)N1	0.4	/	2.3	-4.8	6.7	-1.9
COc1cc(-c2nnc(-c3cccs3)o2)cc(OC)c1OC	-5.2	-2.9	-6.5	-3.2	-3.6	17.6*
Cc1ccc(Cl)cc1NC1=C/C(=N\S(=O)(=O)c2cccs2)c2ccccc2C1=O	22.3	40.1*!	23.3	10.3	-1.9	7.2
O=C(CN1C(=O)/C(=C/c2ccco2)SC1=S)Nc1ccc(O)c(C(=O)O)c1	-28.9	2.7	4.0	46.9*	-1.3	-8.0
CCN(C(=O)COc1cc(=O)n(CC)c2ccccc12)c1cc(Cl)ccc1OC	0.8	-2.3	-0.8	-1.0	0.1	21.7*
COC(=O)C1=CN(c2cccc(C)c2)C=C(C(=O)OC)C1c1cc(OC)c(O)c([N+](=O)[O-])c1	8.2	52.4*	8.0	-0.5	9.2	4.7
Cc1ccc(C(=O)Nc2ccc(C(=O)O)cc2NC(=O)c2ccc(C)cc2)cc1	5.9	-4.6	-8.3	26.7*	-1.9	-5.5
N=C1/C(=C\c2ccc(Br)o2)C(=O)N=C2SC(CC(=O)N3CCOCC3)=NN12	-48.7	-12.3	5.1	22.2*	2.4	-24.9
O=C(NCC(c1ccccc1)c1ccccc1)[C@H](Cc1c[nH]c2ccccc12)NC1(C(=O)NC2CCCCC2)CCN(Cc2ccccc2)CC1	22.6	/	-5.8	-2.0	/	-1.0
O=C1NC(=S)S/C1=C\c1ccc(SCc2ccccc2)o1	-16.4	-32.3	15.8	43.0*	4.5	-10.0
CC(=O)NCCC(=O)Nc1cc(S(=O)(=O)N2CCCCC2)ccc1N1CCCCC1	1.5	2.6	8.2	-2.7	1.4	-2.5
Cc1cccc(-n2nc3c(c2NC(=O)c2ccco2)CSC3)c1C	-15.5	-26.1	-4.0	28.8*	-5.2	-7.5
CCOC(=O)c1cnc(Nc2nc3ccccc3o2)nc1CN1CCN(C)CC1	14.2	10.8	-4.1	17.9*	-1.6	5.9
COC(=O)[C@]12C[C@H](CC(=O)N3CCN(C(=O)C4CC4)CC3)C(=O)N(Cc3ccc4c(c3)OCO4)C1=C[C@H](COCc1ccccc1)O[C@@H]2C	4.0	/	-2.4	-2.7	-4.2	3.9
COC(=O)[C@H](CC(C)C)N(Cc1cn(CC2CCCCC2)nn1)S(=O)(=O)c1ccc(F)cc1Br	7.2	/	-1.2	3.1	/	3.8
CCC[C@@H](CN1CCC[C@H]1CN1C(N)=NC[C@@H]1Cc1ccccc1)N1C[C@@H]([C@H](C)CC)N(CCCC2CCCC2)C1=N	/	5.5	/	/	/	/
CCNC1=C(Cl)C(=O)c2ccccc2C1=O	-0.8	5.4	9.6	2.8	2.0	2.4
Fc1ccccc1/C=N/Nc1nn[nH]n1	3.9	4.5	-4.5	1.9	1.9	1.1
O=C(NC1CCSc2ccccc21)c1ccc(F)cc1 (configuration not stated)	-3.7	-5.4	15.3	0.5	-0.4	7.8
S=c1[nH]c2ccc3ccccc3c2[nH]1	-1.5	-0.1	-4.6	-2.3	-4.9	2.2
Cc1ccc2[nH]c(C(=O)N/N=C/c3ccccc3C(=O)O)c(-c3ccccc3)c2c1	4.8	-19.6	8.3	1.2	6.0	-3.9
SMILES	mABHD4 FP	HTRA1 inhibitor	TDP2 absorb	LEDGF integ inh	TCR CD3 inh	SIAE inh
COc1ccc(NC(=O)Cn2c(=O)oc3cc(S(=O)(=O)N4CCCC4)ccc32)c(OC)c1	1.1	-1.9	4.6	-1.4	-6.6	1.5
Cc1cc(=O)oc2cc3c(cc12)OCO3	-2.6	2.7	-2.5	3.9	-5.0	3.7
Cc1occc(=O)c1OC(=O)Nc1ccc(Cl)c(Cl)c1	-94.0	-87.9	-7.7	-2.9	73.3*	-176.7
CN(Cc1ccco1)c1ncnc2ccc(-c3ccoc3)cc12	-3.8	0.8	-4.2	20.4*	8.8	-6.9
O=C1c2ccccc2C(=O)c2[nH]c(=O)[nH]c21	21.2	11.0	38.0*	2.9	1.4	2.2
C=CCNC(=O)C1CC(=O)N(c2ccc(OCC(=O)Nc3ccccc3)cc2)C1 (configuration not stated)	5.4	-10.1	-1.6	-1.1	4.3	18.4*
NC(=O)c1ccc(N=C2C(=O)Nc3ccc([N+](=O)[O-])cc32)cc1	-0.2	9.2	44.1*	4.2	-0.5	-3.4
O=C(Cc1ccccc1)N1CCC(Oc2cccnc2)CC1	-0.2	/	-0.9	-4.1	/	-1.8
CCCCNC(=O)O[C@H]1CC[C@@]23CCCN2C(=O)CCC[C@H]3[C@H]1CCC	0.8	/	-11.0	5.5	/	2.3
Cc1ccc(Nc2nc3c([nH]2)c(=O)[nH]c(=O)n3C)cc1	0.0	1.1	-0.8	44.9*	-1.3	3.6
COc1cccc(NC(=O)c2ccnc(N3CCC(C(=O)NCc4cc(OC)ccc4OC)CC3)c2)c1	/	-13.4	/	/	/	/
OC[C@@H]1CN(Cc2ccco2)C[C@H](n2cnc3c(NC4CCCC4)ncnc32)O1	-2.1	/	-6.8	-0.6	-4.8	-5.5
Cc1cccc(NC2=C/C(=N/S(=O)(=O)c3cccs3)c3ccccc3C2=O)c1	13.2	8.9	19.7	2.2	3.2	16.3
CCN(CC)c1ccc(NC2CC(=O)N(CCc3ccc(OC)cc3)C2=O)cc1 (configuration not stated)	28.7	53.7*	11.9	1.6	6.2	9.9
Cc1ccc(NC(=O)CN2C(=O)N/C(=C/c3cccn3-c3ccc(C(=O)O)cc3)C2=O)cc1	3.1	-3.8	15.8	57.4*	11.1	0.7
CC(OC(=O)c1cc(O)c2ccccc2c1O)C(=O)Nc1ccc(C(N)=O)cc1 (configuration not stated)	26.5	15.6	47.4*	14.5*	5.2	2.2
CCN1CCc2c(sc(NC(=O)Nc3ccc(Cl)c(Cl)c3)c2C(N)=O)C1	7.4	28.4	-10.9	-0.1	6.4	31.0*
O=C(COC(=O)c1ccc([N+](=O)[O-])s1)c1ccc[nH]1	2.0	24.0	35.1*	3.5	1.0	1.3
CC(C)(C)N1C(=O)Cc2c1nc(N)c1c(N)nc(N3CCCCC3CO)c(C#N)c21 (configuration not stated)	/	55.5*	/	/	/	/
Fc1ccccc1-c1n[nH]c(=S)n1N=Cc1ccc(-c2ccccc2)cc1	-1.2	/	-3.2	0.5	/	6.1
O=C(CN1C(=O)/C(=C/c2ccco2)SC1=S)Nc1ccc(C(=O)O)c(O)c1	-22.3	-17.1	20.6	89.8*	-2.0	-22.1
